MBD2 inh = blocks human MBD2 binding to methylated DNA | Q9UBB5 | TR-FRET, MBD2 binding to methylated oligonucleotide | inhibition, % at 4.4 µM | 370,000 tested, 0.31% active; in the data active = inhibition above about 13%
Target sequence (Q9UBB5 whole entry, looked up): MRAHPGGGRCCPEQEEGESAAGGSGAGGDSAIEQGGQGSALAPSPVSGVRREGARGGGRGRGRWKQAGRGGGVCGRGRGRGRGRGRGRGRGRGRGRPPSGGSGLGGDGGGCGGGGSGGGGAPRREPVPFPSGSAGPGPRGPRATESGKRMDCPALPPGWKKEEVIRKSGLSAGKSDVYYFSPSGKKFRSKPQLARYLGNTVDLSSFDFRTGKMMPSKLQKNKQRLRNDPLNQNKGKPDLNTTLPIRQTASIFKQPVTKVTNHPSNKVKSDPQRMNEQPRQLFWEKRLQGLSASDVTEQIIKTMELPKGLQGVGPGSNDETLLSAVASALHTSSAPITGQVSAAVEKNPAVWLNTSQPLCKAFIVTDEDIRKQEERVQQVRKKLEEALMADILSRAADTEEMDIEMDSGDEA
Tn7 DDE FP = inhibitors of Tn7 peptide binding to human fibrin DD(E). P02675. inhibition, % at 8.3 µM. 370,000 tested, 0.13% active. FP displacement of FITC-Tn7 peptide from fibrin DD(E); 0% = median of compound wells per plate;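 active = inhibition above the mean of compounds falling within the control limits plus 3 SD of them, cut at about 14% in these data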;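 note: 0% = plate median of compound wells and 100% = 10 µM Aha-Tn7 peptide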
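Test system – human fibrin DD(E) · Times – 10 min preincubation, 3 h with tracer, room temperature · Detection – fluorescence polarization of the labelled Tn7 tracer · Measure – percent inhibition normalized to high-control wells · Benchmarks – high control wells with 10 µM unlabelled Aha-Tn7 peptide (full inhibition) · Repeats – singlicate testing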
UHRF1 MBD2 ctr = blocks human UHRF1 binding to methylated DNA; Q96T88; UHRF1 binding to methylated oligo, TR-FRET; inhibition, % at 4.4 µM; 370,000 tested, 0.75% active; AID 687016; in the data active = inhibition above about 21%;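 note: UHRF1 SRA domain binding a hemimethylated CpG hairpin DNA probe; 0% = median of test compound wells and 100% = reference inhibitor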
DDE Tn6 FP inh = disrupts Tn6 cyclic peptide binding to fibrin D-Dimer-E complex; 370,000 tested, 0.21% active; AID 720509; inhibition, % at 8.3 µM; Fibrin DD(E) TRITC-Tn6 fluorescence polarization displacement; P02675;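 active = inhibition above a per-campaign cutoff: mean of compounds within control limits plus 3 SD, cut at about 15% in these data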;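 note: 0% = median of all compound wells on the plate and 100% = blocking peptide control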
TDP2 absorb = TDP2 (human) inhibition, absorbance primary screen. O95551. 370,000 tested, 0.34% active. inhibition, % at 12.8 µM. recombinant TDP2, T5PNP hydrolysis, p-nitrophenol absorbance 415 nm;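 active = inhibition above the mean of all tested compounds plus 3 SD, set per campaign, cut at about 25% in these data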;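 note: 0% = DMSO with enzyme and 100% = buffer with substrate but no TDP2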
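Assay system: Recombinant human TDP2 | Quantity: 120 nM TDP2 per well | Incubation: 2 h at 37 °C | Signal: Epi absorbance | Evaluation: Percent inhibition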
LEDGF integ inh = blocks HIV-1 LEDGF/p75-dependent DNA integration; TR-FRET IN-LEDGF/p75 DNA integration, Eu/Cy5; inhibition, % at 3.7 µM; 370,000 tested, 0.64% active; AID 743269;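 active = inhibition above the screen-wide mean plus 3 SD, cut at about 13% in these data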;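 note: signal is the Cy5 over europium emission ratio at 671 and 618 nm; 0% = plate median of compound wells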
TDP2 confirm = confirmation of human TDP2 inhibitors; inhibition, % at 12.8 µM; shares compounds with TDP2 absorb; recombinant human TDP2, absorbance read-out; 1,100 tested, 22% active; in the data active = inhibition above about 25%;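 note: 0% = vehicle with enzyme and 100% = no enzyme buffer only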
* marks the source's active call; other numbers are inactive results; nt = no result shown. Hits are enriched below; roughly 1.9% of the tested compounds scored in any of these assays.

SMILES | MBD2 inh | Tn7 DDE FP | UHRF1 MBD2 ctr | DDE Tn6 FP inh | TDP2 absorb | LEDGF integ inh | TDP2 confirm
CCn1c(NC(=O)c2ccccc2)nc2ccccc21 | 4 | 7 | 0 | 0 | 3 | 7 | nt
COC(=O)c1c(Cl)c2n3ccccc3c(C)c(-c3ccccc3)c-2c1C(=O)OC | -1 | -5 | 5 | 4 | 32* | 4 | 3
COCCNC(=S)N1C[C@H]2CON(C)[C@H]2C[C@H]1c1ccccc1Br | -4 | 0 | 5 | -3 | -16 | 3 | nt
COc1ccccc1-n1ccnc(SCC(=O)NCc2ccccc2Cl)c1=O | -1 | 3 | 0 | 3 | 29* | 0 | 4
COc1cc2c(=O)n(CCC(=O)NCC3CCCO3)c(=O)n(CC(=O)Nc3ccc(F)cc3)c2cc1OC (centres undefined) | -4 | -4 | 2 | 1 | 24* | 2 | -7
S=C(N/N=C/c1ccc2c(c1)OCO2)NC1CC2CCC1C2 (centres undefined) | -1 | 0 | -2 | -3 | 26* | 4 | 7
Cc1ccc(S(=O)(=O)N2CCCC(C(=O)NCc3ccco3)C2)cc1 (centres undefined) | -4 | -4 | -1 | -4 | -5 | 3 | nt
Cc1cccc(NC(=S)NC2CCSc3ccccc32)c1 (centres undefined) | -6 | 9 | -2 | -1 | -12 | -10 | nt
C=CCO[C@H]1CN(C(=O)OC)[C@@H](c2ccccc2Br)C[C@H]1OCC=C | 0 | -1 | 0 | 9 | -5 | 3 | nt
O=C(O)C(O)Cc1c[nH]c2ccccc12 (centres undefined) | -4 | -5 | -1 | -4 | 13 | 2 | nt
O=C(NCC1CCCO1)c1cccnc1Nc1ccccc1F (centres undefined) | 2 | 1 | 4 | -3 | 40* | -1 | 6
Cc1ccccc1CN1CCCCC(NC(=O)c2ccc(F)c(F)c2)C1=O (centres undefined) | 1 | -3 | -2 | -10 | 4 | 0 | nt
O=C(Cn1ncc2c1-c1ccccc1OC2)N1CCN(Cc2ccccc2)CC1 | 11 | 6 | 27* | -6 | 29* | 2 | 10
O=C(Cc1ccccc1Cl)NC1(O)C(=O)c2ccccc2C1=O | -8 | 5 | -8 | -6 | 47* | -1 | 54*
Cc1onc(-c2ccccc2)c1C(=O)NN=Cc1cc(Cl)cc(Cl)c1O | -1 | -2 | -14 | 8 | -7 | -6 | nt
CCNC(=S)NNC(=O)c1ccc(OC)cc1 | 1 | -5 | 0 | 8 | 65* | -2 | 3
Cc1ccccc1-c1cccc2c3c([nH]c12)[C@@H]1C[C@H]2[C@@H](C(=O)N1CC3)[C@H](C)ON2C | -3 | -2 | -1 | -3 | -3 | 1 | nt
Cc1ccc(N2C(=O)CCC2(C(N)=O)c2ccccc2)cc1 (centres undefined) | 1 | -6 | -1 | -1 | 0 | -2 | nt
CCOc1ccc(-c2[nH]nc3c2C(c2ccc4c(c2)OCO4)C(C#N)=C(N)O3)cc1OC (centres undefined) | -4 | -2 | -12 | -2 | 27* | -1 | 5
Cc1cc(N2CCN(CC(C)(C)O)C[C@@H]2C)ccc1N1CCN(CC(C)(C)O)[C@H](C)C1 | -4 | 1 | 2 | -2 | -11 | 9 | nt
C=CCNc1nc(C(=O)OCC(=O)c2ccc(Cl)cc2)cs1 | 8 | -1 | 16 | -6 | 25* | 4 | -6
CCc1ccccc1-n1c(SCC(=O)NC)nnc1-c1ccco1 | -1 | -3 | 1 | -2 | 4 | -2 | nt
O=C(N/N=C/c1c(F)cccc1Cl)C1CC1 | 2 | -2 | 3 | -9 | 63* | -3 | -1
COc1c(F)c(F)cc2c(=O)c(C(=O)O)cn(C3CC3)c12 | 0 | 9 | -2 | 1 | 26* | -3 | 1
Cn1[nH]c(CSc2ccc(Cl)cc2)cc1=O | 2 | 9 | 2 | -4 | 48* | 6 | 3
SMILES | MBD2 inh | Tn7 DDE FP | UHRF1 MBD2 ctr | DDE Tn6 FP inh | TDP2 absorb | LEDGF integ inh | TDP2 confirm
COc1ccc(-c2ccc(C(c3c(C)[nH][nH]c3=O)c3c(C)[nH][nH]c3=O)o2)c([N+](=O)[O-])c1 | -5 | -2 | -3 | 8 | 67* | 5 | 6
Cc1c(N=C2C=CC(=O)c3ccccc32)c(=O)n(-c2ccccc2)n1C | -17 | 6 | -10 | 0 | 24 | 6 | nt
COCC(=O)N/N=C/c1c(C)[nH]n(-c2ccccc2)c1=O | -4 | 0 | -7 | -5 | 32* | 4 | 2
O=C(Nc1ccc(S(=O)(=O)N2CCCCC2)cc1)C1CC(=O)N(c2ccc(Cl)cc2)C1 (centres undefined) | 2 | 1 | 0 | 2 | 25* | -1 | -6
Cc1cc(N2CCN(Cc3ccccc3)CC2)n2nc(C)nc2n1 | 1 | 0 | 1 | -4 | 6 | 5 | nt
O=S(=O)(CC1NCCc2ccccc21)NCc1ccc(F)cc1 (centres undefined) | 3 | 4 | 2 | -1 | -8 | 0 | nt
CC1(N2CCCCC2)C(=O)c2ccccc2C1=O | 0 | 3 | -2 | 4 | 62* | 1 | 2
Cn1c(SCc2ccccc2)nccc1=O | 5 | 3 | 4 | -1 | -6 | -4 | nt
CCCCN1CCCOc2cc(Br)ccc2S1(=O)=O | 3 | -5 | -4 | 5 | -1 | 6 | nt
O=C(NC1CCCC1)[C@@H]1CCCN1C(=O)[C@@H](NS(=O)(=O)c1ccc(F)cc1F)C1CCCCC1 | -3 | -10 | 3 | -5 | 0 | -3 | nt
COc1c2c(cc3c1C(CC(O)Cc1ccccc1)N(C)CC3)OCO2 (centres undefined) | -3 | -1 | 0 | 6 | 25* | 2 | -2
COc1cc(Br)c(C2C(C#N)=C(N)Oc3n[nH]c(-c4cccnc4)c32)cc1OC (centres undefined) | -2 | -4 | -2 | 0 | 43* | 7 | 16
CCCCCNC(=O)C(c1cccc2ccccc12)n1c(=O)c(-c2ccco2)nc2ccccc21 (centres undefined) | 0 | 2 | -3 | -2 | 2 | -1 | nt
COc1ccc(CCN(C)C(=O)C2CCCN(C3CCN(Cc4ccccc4)CC3)C2)cc1OC (centres undefined) | -3 | -2 | 4 | 14 | 32* | 5 | 9
COc1ccc(NC(=O)CN(C)S(=O)(=O)c2ccc(Br)s2)cc1 | 0 | -1 | 2 | -2 | 25* | 1 | 1
N#Cc1sc2nc(-c3ccccc3)cc(-c3ccco3)c2c1N | -5 | 4 | -6 | -2 | 54* | 8 | 56*
COc1ccc(NC(=O)c2ccc(-n3c(C)ccc3C)cc2)c(OC)c1 | -5 | 7 | 0 | 0 | 30* | 3 | -9
